Columns and labels:
[1] = target: Adenosine receptor A2a (Homo sapiens) (UniProt P29274); experiment: In vitro allosteric enhancer (AE) activity for adenosine A2A receptor at 50 uM
[2] = target: T1, Adenosine receptor A1 (Homo sapiens) (UniProt P30542); experiment: In vitro allosteric enhancer (AE) activity for adenosine A1 receptor at 50 uM
T1 sequence (whole entry): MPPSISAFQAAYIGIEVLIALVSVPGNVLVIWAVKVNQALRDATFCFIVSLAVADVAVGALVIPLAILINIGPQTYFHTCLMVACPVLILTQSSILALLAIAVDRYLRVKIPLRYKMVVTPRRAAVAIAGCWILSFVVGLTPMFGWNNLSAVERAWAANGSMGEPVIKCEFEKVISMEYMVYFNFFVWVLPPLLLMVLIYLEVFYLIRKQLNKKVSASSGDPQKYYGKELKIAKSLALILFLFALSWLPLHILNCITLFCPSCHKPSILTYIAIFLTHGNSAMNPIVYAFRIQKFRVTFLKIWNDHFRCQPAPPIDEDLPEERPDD
Summary of the method: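 Single-point screen on membranes from CHO-K1 cells stably expressing hA1AR. Candidate enhancer was added at 50 μM final for 5 min. Dissociation was then started with 8-cyclopentyltheophylline plus GTPγS and run 10 min. Score = % specific agonist binding remaining; two to three assays, each in triplicate.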

[3] = target: T1, Adenosine receptor A1 (Homo sapiens); experiment: Allosteric enhancer activity against adenosine A1 receptor
[4] = target: T2, Adenosine receptor A3 (Homo sapiens) (UniProt P0DMS8); experiment: In vitro allosteric enhancer (AE) activity for adenosine A3 receptor at 50 uM
T2 sequence (whole entry): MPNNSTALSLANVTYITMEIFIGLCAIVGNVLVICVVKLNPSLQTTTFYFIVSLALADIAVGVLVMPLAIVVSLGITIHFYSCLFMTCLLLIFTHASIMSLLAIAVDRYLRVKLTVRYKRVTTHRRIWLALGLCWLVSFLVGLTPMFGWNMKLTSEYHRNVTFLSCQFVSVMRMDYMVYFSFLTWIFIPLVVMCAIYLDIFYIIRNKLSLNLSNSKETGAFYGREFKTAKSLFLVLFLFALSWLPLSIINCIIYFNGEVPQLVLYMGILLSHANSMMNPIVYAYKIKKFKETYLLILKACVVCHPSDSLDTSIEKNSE

[5] = target: T3, Adenosine receptor A1 (Homo sapiens, UniProt P30542); experiment: Antagonist activity against adenosine A1 receptor; format: functional; design: concentration or dose not given beside the values
T3 sequence (P30542 whole entry): T1 sequence (whole entry)
Summary of the method: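 Equilibrium binding on CHO-K1 hA1AR membranes (15 μg) in 10 mM HEPES pH 7.4, 1 mM EDTA, 1 U/mL adenosine deaminase, 4 nM [3H]CPX. Mixed with an equal volume of 200 μM enhancer in HEPES–10% DMSO; 200 μM NECA for nonspecific binding. Incubated 3 h at room temperature, then filtered.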

Chain of Adenosine receptor A2a (Homo sapiens) (P29274 whole entry): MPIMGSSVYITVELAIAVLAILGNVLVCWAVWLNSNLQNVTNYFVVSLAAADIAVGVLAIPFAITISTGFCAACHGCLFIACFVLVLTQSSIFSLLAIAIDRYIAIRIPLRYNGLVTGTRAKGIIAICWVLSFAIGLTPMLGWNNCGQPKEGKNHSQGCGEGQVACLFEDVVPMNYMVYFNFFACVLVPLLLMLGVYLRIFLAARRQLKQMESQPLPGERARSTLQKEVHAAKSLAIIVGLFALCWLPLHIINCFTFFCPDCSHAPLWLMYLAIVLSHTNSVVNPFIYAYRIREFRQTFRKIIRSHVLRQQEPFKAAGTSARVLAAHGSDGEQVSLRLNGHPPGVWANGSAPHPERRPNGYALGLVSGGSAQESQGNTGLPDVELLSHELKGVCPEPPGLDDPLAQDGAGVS

Row | Structure (SMILES) | EC50 [3] | Inhibition [5] | Alloste ic enhan er (AE) [1] | Alloste ic enhan er (AE) [2] | Alloste ic enhan er (AE) [4]
1 | Nc1nc2c(s1)Cc1cc(-c3cc4ccccc4o3)ccc1-2 |  |  | 0.8% | 51% | 11.9%
2 | Nc1nc2c(s1)Cc1cc(-c3ccc(C(F)(F)F)cc3)ccc1-2 | > 10 µM | > 10% | 0% | 8.9% | 0%
3 | Nc1nc2c(s1)Cc1cc(-c3cccc(F)c3)ccc1-2 | > 10 µM | > 10% | 0% | 42.8% | 3.6%
4 | Nc1nc2c(s1)Cc1cc(-c3cccs3)ccc1-2 |  |  | 0% | 32% | 1.8%
5 | Nc1nc2c(s1)Cc1cc(-c3ccc(O)cc3)ccc1-2 | > 10 µM | 36.7% | 0% | 4% | 1%
6 | Nc1nc2c(s1)Cc1cc(-c3ccc(F)cc3)ccc1-2 | > 10 µM | > 10% | 0% | 54.4% | 11.8%
7 | COc1ccc2cc(-c3ccc4c(c3)Cc3sc(N)nc3-4)ccc2c1 |  |  | 0% | 24.4% | 0%
8 | Nc1nc2c(s1)Cc1cc(-c3cccc(O)c3)ccc1-2 | > 10 µM | 36.7% | 0% | 10% | 1%
9 | Nc1nc2c(s1)Cc1cc(-c3ccccc3)ccc1-2 | > 10 µM | > 10% | 0% | 8.2% | 1.6%
10 | COc1ccccc1-c1ccc2c(c1)Cc1sc(N)nc1-2 | > 10 µM | 43.5% | 0% | 38% | 1%
11 | Nc1nc2c(s1)Cc1cc(-c3ccsc3)ccc1-2 |  |  | 0% | 68.8% | 3.8%
12 | Cc1sc(N)c(C(=O)c2cccc(C(F)(F)F)c2)c1C | > 10 µM |  | 0% | 20% | 5%

Further lines, with some results ahead:

Row | EC50 [3] | Inhibition [5] | Structure (SMILES) | Alloste ic enhan er (AE) [1] | Alloste ic enhan er (AE) [2] | Alloste ic enhan er (AE) [4]
13 | > 10 µM | 30.1% | Cc1ccc(-c2ccc3c(c2)Cc2sc(N)nc2-3)cc1C | 0% | 52% | 0%
14 | > 10 µM | > 4.2% | Nc1nc2c(s1)Cc1cc(-c3ccc4ccccc4c3)ccc1-2 | 0% | 38.6% | 4.5%
15 | > 10 µM | > 10% | Nc1nc2c(s1)Cc1cc(-c3ccccc3Cl)ccc1-2 | 0% | 36.7% | 0%
16 | > 10 µM | 13.2% | Nc1nc2c(s1)Cc1cc(-c3ccccc3F)ccc1-2 | 0% | 4.9% | 3.6%
17 | > 10 µM | 19.3% | COc1cccc(-c2ccc3c(c2)Cc2sc(N)nc2-3)c1 | 0% | 64% | 1.8%
18 | > 10 µM | 18% | COc1ccc(-c2ccc3c(c2)Cc2sc(N)nc2-3)c(OC)c1OC | 0.3% | 64.5% | 0%
19 | > 10 µM | 16% | COc1ccc(-c2ccc3c(c2)Cc2sc(N)nc2-3)c(OC)c1 | 0% | 73% | 1.9%
20 | > 10 µM | > 10% | Nc1nc2c(s1)Cc1cc(-c3cccc(Cl)c3)ccc1-2 | 0% | 22.7% | 1%
21 | > 10 µM | > 8.7% | Cc1cc(C)cc(-c2ccc3c(c2)Cc2sc(N)nc2-3)c1 | 0% | 10.5% | 0%
